Assay type in all cases: functional
Assay [1] is filed under the species Rattus norvegicus. As to the kind of experiment: Percentage of residual contractile response at 500 uM from isolated rat aorta.
The species entered for assay [2] is Rattus norvegicus. Description: Residual insulin release from rat pancreatic islets at a concentration of 50 uM. In a few lines: (§1)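 Rat pancreatic islets in groups of 10 were preincubated 30 min at 37 °C in bicarbonate salt medium with 2.8 mM glucose and 0.5% dialyzed albumin, gassed with 95% O2/5% CO2. They were then incubated 90 min at 37 °C with 16.7 mM glucose plus test drug. Insulin was measured by radioimmunoassay against a rat insulin standard and reported as % residual release.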

The species entered for assay [3] is Rattus norvegicus. As to the kind of experiment: Percentage residual insulin release by the compound at 1(uM from rat pancreatic islets. The conditions noted are these: in the assay text read “10(uM” for “1(uM”. In outline: as §1
The species named for assay [4] is Rattus norvegicus. As to the kind of experiment: Percentage of residual contractile response in isolated rat aorta; +++ indicates that a maximal vasorelaxant activity was observed at 500 uM.
The species entered for assay [5] is Rattus norvegicus. Description: Effective dose to give 50% relaxation of the KCl induced contraction. In outline: (§2)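 Endothelium-denuded transverse aortic rings (3-4 mm) from fed Wistar rats (250-300 g), held at 36 ± 1 °C under 95% O2/5% CO2. After 60 min equilibration they were contracted with 30 mM KCl. At the plateau (1-2 g), drug was added cumulatively until maximal relaxation or 1 mM. Isometric tension was recorded. ED50 was read graphically from each curve. Mean ± sem of 3-12 experiments.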

The species named for assay [6] is Rattus norvegicus. As to the kind of experiment: Percentage residual insulin release by the compound at 10 uM from rat pancreatic islets. In a few lines: as §1
For assay [7], the species on record is Rattus norvegicus. Description: Percentage residual insulin release by the compound at 1 uM from rat pancreatic islets. In a few lines: as §1
For assay [8], the species on record is Rattus norvegicus. As to the kind of experiment: Effective dose concentration by the compound to give 50% relaxation of KCl induced concentration. In a few lines:
as §2

The species named for assay [9] is Rattus norvegicus. As to the kind of experiment: Effective dose to give 50% relaxation of KCl induced concentration. In outline:
as §2

Data on 38 molecules can be found in ChEMBL document CHEMBL1129496, “3-and 4-substituted 4H-pyrido[4,3-e]-1,2,4-thiadiazine 1,1-dioxides as potassium channel openers: synthesis, pharmacological evaluation, and structure-activity relationships” (1996).

The source made the active and inactive calls. The rule behind the calls is not given here.

As for `CCC(C)NC1=NS(=O)(=O)c2cnccc2N1` (stereo not given), the Residual contractile activity in the assay listed under Rattus norvegicus [1] was 34%. Moreover, the figures for the Residual insulin secretion in the assay listed under Rattus norvegicus [2] and in the assay listed under Rattus norvegicus [3] were 9.4% and 49%, respectively.
On to `CC(C)NC1=NS(=O)(=O)c2cnccc2N1C`, for which, in the assay filed under Rattus norvegicus [1], the Residual contractile activity amounted to 84%. The molecule also came in with a Residual insulin secretion in the assay listed under Rattus norvegicus [2] of 79.4%.
For `O=S1(=O)N=C(NN2CCOCC2)Nc2ccncc21`, in that order: 93% and 98.8%.
As to `O=S1(=O)N=C(NC2CCCCC2)Nc2ccncc21`, the Residual contractile activity in the assay listed under Rattus norvegicus [1] worked out at 40%.
Regarding `CCCC1=NS(=O)(=O)c2cnccc2N1`, the Residual contractile activity in the assay listed under Rattus norvegicus [1] was 77%. The Residual insulin secretion in the assay filed under Rattus norvegicus [2] worked out at 85.1%.
On to `NC1=NS(=O)(=O)c2cnccc2N1`, for which the Residual contractile activity in the assay filed under Rattus norvegicus [1] came to 77%.
For `CC1=Nc2ccc(Cl)cc2S(=O)(=O)N1` [DIAZOXIDE], the Residual contractile activity result in the assay filed under Rattus norvegicus [4] is “Active”. Besides, the ED50 in the assay filed under Rattus norvegicus [5] worked out at 21 µM. The same molecule showed a Residual insulin secretion in the assay filed under Rattus norvegicus [6] of 70%.
With `CC(C)C(C)NC1=NS(=O)(=O)c2cnccc2N1C` (stereo not given), the Residual contractile activity in the assay listed under Rattus norvegicus [1] was found to be 69%. The molecule further displayed a Residual insulin secretion in the assay listed under Rattus norvegicus [2] of 95.4%.
Regarding `CC(NC1=NS(=O)(=O)c2cnccc2N1)C(C)(C)C` (stereo not given), the Residual contractile activity result in the assay listed under Rattus norvegicus [4] is given as “maximal vasorelaxant activity was observed at 500 uM”. Also, the ED50 in the assay listed under Rattus norvegicus [5] amounted to 104 µM. The Residual insulin secretion is listed as 10.3% in the assay filed under Rattus norvegicus [2], 41% in the assay filed under Rattus norvegicus [6] and 70% in the assay listed under Rattus norvegicus [7].
On to `CC1=NS(=O)(=O)c2cnccc2N1C(C)C`, for which, in the assay listed under Rattus norvegicus [1], the Residual contractile activity is listed as 86%. In addition, in the assay filed under Rattus norvegicus [2], the Residual insulin secretion was 68.1%.
Regarding `CC(C)C(C)NC1=NS(=O)(=O)c2cc(Cl)ccc2N1` (stereo not given), the Residual contractile activity entry in the assay listed under Rattus norvegicus [4] is on record as “maximal vasorelaxant activity was observed at 500 uM”. This molecule also displayed an ED50 in the assay listed under Rattus norvegicus [5] of 32 µM. This molecule also returned a Residual insulin secretion in the assay filed under Rattus norvegicus [2] of 11%.
Regarding `CC(NC1=NS(=O)(=O)c2cc(Cl)ccc2N1)C(C)(C)C` (stereo not given), the Residual contractile activity result in the assay filed under Rattus norvegicus [4] is “maximal vasorelaxant activity was observed at 500 uM”. Also, in the assay filed under Rattus norvegicus [5], the ED50 came out at 10 µM. The values for the Residual insulin secretion in the assay filed under Rattus norvegicus [2], in the assay listed under Rattus norvegicus [6] and in the assay filed under Rattus norvegicus [7] were 9.3%, 46.9% and 87.7%, respectively.
Consider `O=S1(=O)N=C(NC2CCCC2)Nc2ccncc21`, for which the Residual contractile activity in the assay filed under Rattus norvegicus [1] was determined as 60%. This molecule also had a Residual insulin secretion in the assay filed under Rattus norvegicus [2] of 31.6%.
`CCC(C)NC1=NS(=O)(=O)c2cc(Cl)ccc2N1` (stereo not given): the Residual contractile activity entry in the assay listed under Rattus norvegicus [4] is “maximal vasorelaxant activity was observed at 500 uM”. For the same molecule, the ED50 in the assay listed under Rattus norvegicus [5] was found to be 25 µM. Moreover, the Residual insulin secretion came out at 5.5% in the assay listed under Rattus norvegicus [2], 19.9% in the assay listed under Rattus norvegicus [6] and 85.4% in the assay listed under Rattus norvegicus [7].
In the case of `CC(C)CNC1=NS(=O)(=O)c2cnccc2N1`, in the assay listed under Rattus norvegicus [4], the Residual contractile activity result is “maximal vasorelaxant activity was observed at 500 uM”. This molecule also displayed an ED50 in the assay filed under Rattus norvegicus [5] of 205 µM.
Turning to `O=S1(=O)N=C(C2CCCC2)Nc2ccncc21`, the Residual contractile activity result in the assay listed under Rattus norvegicus [4] is recorded as “maximal vasorelaxant activity was observed at 500 uM”. The molecule further had a Residual insulin secretion in the assay listed under Rattus norvegicus [2] of 99.3%. Further, the ED50 in the assay filed under Rattus norvegicus [8] was 257 µM.
For `CC1=NS(=O)(=O)c2cc(Cl)ccc2N1C`, the Residual insulin secretion in the assay listed under Rattus norvegicus [2] was found to be 83.9%.
`CCCCNC1=NS(=O)(=O)c2cnccc2N1`: the Residual contractile activity in the assay listed under Rattus norvegicus [1] is listed as 74%. The same molecule had a Residual insulin secretion in the assay listed under Rattus norvegicus [6] of 82%.
Turning to `CCNC1=NS(=O)(=O)c2cnccc2N1`, the Residual contractile activity in the assay filed under Rattus norvegicus [1] worked out at 87%. The molecule further showed a Residual insulin secretion in the assay filed under Rattus norvegicus [2] of 59.2%.
Molecule `CC(C)NC1=NS(=O)(=O)c2cnccc2N1` registered a Residual contractile activity in the assay filed under Rattus norvegicus [1] of 89%. In addition, the Residual insulin secretion in the assay listed under Rattus norvegicus [2] is listed as 42.6%.
In the assay listed under Rattus norvegicus [1], `CC1=NS(=O)(=O)c2cnccc2N1C` gave a Residual contractile activity of 94%. In addition, the Residual insulin secretion in the assay listed under Rattus norvegicus [2] amounted to 109%.
Turning to `CCC(C)NC1=NS(=O)(=O)c2cnccc2N1C` (stereo not given), the Residual contractile activity in the assay filed under Rattus norvegicus [1] is recorded as 61%. In addition, the Residual insulin secretion in the assay filed under Rattus norvegicus [2] is reported as 81%.
For `CC1=NS(=O)(=O)c2cnccc2N1C1CCCCCCC1`, in the assay filed under Rattus norvegicus [4], the Residual contractile activity result is on record as “maximal vasorelaxant activity was observed at 500 uM”. The Residual insulin secretion in the assay listed under Rattus norvegicus [2] is 90.6%. Further, in the assay listed under Rattus norvegicus [9], the ED50 stood at 248 µM.
For `CC(C)C1=NS(=O)(=O)c2cnccc2N1`, in the assay listed under Rattus norvegicus [1], the Residual contractile activity is recorded as 71%. The same molecule showed a Residual insulin secretion in the assay filed under Rattus norvegicus [2] of 79.7%.
`CN1CCN(C2=NS(=O)(=O)c3cnccc3N2)CC1`: the Residual contractile activity result in the assay filed under Rattus norvegicus [4] is given as “maximal vasorelaxant activity was observed at 500 uM”. This molecule also came in with an ED50 in the assay filed under Rattus norvegicus [5] of 125 µM. The Residual insulin secretion in the assay filed under Rattus norvegicus [2] was 90.6%.
As to `CC1=NS(=O)(=O)c2cnccc2N1N1C2CCCC1CC2`, in the assay filed under Rattus norvegicus [1], the Residual contractile activity came out at 53%. The molecule further showed a Residual insulin secretion in the assay listed under Rattus norvegicus [2] of 71.9%.
Consider `CC(NC1=NS(=O)(=O)c2cnccc2N1C)C(C)(C)C` (stereo not given), for which the Residual contractile activity in the assay listed under Rattus norvegicus [1] turned out to be 74%. The Residual insulin secretion in the assay filed under Rattus norvegicus [2] was found to be 88.5%.
The corresponding values for `CC1=NS(=O)(=O)c2cnccc2N1N1CCOCC1` are 89% and 93.5%.
The corresponding values for `O=S1(=O)N=C(C(F)(F)F)Nc2ccncc21` are 96% and 90.4%.
In the case of `CC(C)(C)C1=NS(=O)(=O)c2cnccc2N1`, the Residual contractile activity result in the assay listed under Rattus norvegicus [4] was “maximal vasorelaxant activity was observed at 500 uM”. The molecule further returned a Residual insulin secretion in the assay filed under Rattus norvegicus [2] of 81.1%. This molecule showed an ED50 in the assay listed under Rattus norvegicus [8] of 258 µM.
As for `O=S1(=O)NC(C2CCCC2)=Nc2ccc(Cl)cc21`, the Residual contractile activity entry in the assay filed under Rattus norvegicus [4] is given as “maximal vasorelaxant activity was observed at 500 uM”. This molecule gave a Residual insulin secretion in the assay listed under Rattus norvegicus [2] of 14.1%. Moreover, in the assay listed under Rattus norvegicus [8], the ED50 is 2.8 µM.
As to `CC1=NS(=O)(=O)c2cnccc2N1C1CCCCC1`, the Residual contractile activity in the assay listed under Rattus norvegicus [1] was found to be 52%. The molecule also displayed a Residual insulin secretion in the assay listed under Rattus norvegicus [2] of 87.9%.
Turning to `CC1=NS(=O)(=O)c2cnccc2N1`, in the assay listed under Rattus norvegicus [1], the Residual contractile activity is 92%. The molecule also returned a Residual insulin secretion in the assay filed under Rattus norvegicus [2] of 100.4%.
Regarding `CC(C)C(C)NC1=NS(=O)(=O)c2cnccc2N1` (stereo not given), the Residual contractile activity entry in the assay filed under Rattus norvegicus [4] was “Active”. The molecule further displayed an ED50 in the assay listed under Rattus norvegicus [5] of 302 µM. The molecule also showed a Residual insulin secretion in the assay listed under Rattus norvegicus [2] of 8.6%.
In the assay filed under Rattus norvegicus [1], `CCCCN(C)C1=NS(=O)(=O)c2cnccc2N1` had a Residual contractile activity of 47%. Further, in the assay filed under Rattus norvegicus [2], the Residual insulin secretion is reported as 76.1%.
With `CCC1=NS(=O)(=O)c2cnccc2N1`, in the assay listed under Rattus norvegicus [1], the Residual contractile activity stood at 74%. The molecule also showed a Residual insulin secretion in the assay listed under Rattus norvegicus [2] of 90.2%.
With `CCCNC1=NS(=O)(=O)c2cnccc2N1`, in the assay listed under Rattus norvegicus [1], the Residual contractile activity is listed as 88%.
In the case of `O=S1(=O)N=CNc2ccncc21`, the Residual contractile activity in the assay filed under Rattus norvegicus [1] is reported as 94%. The Residual insulin secretion in the assay filed under Rattus norvegicus [2] is given as 99.5%.
